Data set [1] can be described thus: Stability of the compound in phosphate buffer assessed as compound remaining at pH 7.4 after 15 mins by LC-MS-MS analysis in presence of trypsin. It is filed as ADME. The conditions noted are these: phosphate buffer with trypsin, read-out: Stability.
The nature of data set [2]: Apparent passive permeability across apical to basolateral side in human Caco2 cells at 10 uM after 30 to 60 mins by LC/MS analysis. It is filed as ADME, cell-based. The conditions noted are these: Caco-2. A general note: Passage across Caco-2 layers is used to estimate intestinal permeability.
Data set [3] can be described thus: Half life in human at 3.3 pmol/kg/min, iv administered as infusion. It is filed as ADME, organism-based. The conditions noted are these: in vivo.
For data set [4], the target named is T1, Vasoactive intestinal polypeptide receptor 2 (Homo sapiens, UniProt P41587).
T1 sequence (P41587 whole entry): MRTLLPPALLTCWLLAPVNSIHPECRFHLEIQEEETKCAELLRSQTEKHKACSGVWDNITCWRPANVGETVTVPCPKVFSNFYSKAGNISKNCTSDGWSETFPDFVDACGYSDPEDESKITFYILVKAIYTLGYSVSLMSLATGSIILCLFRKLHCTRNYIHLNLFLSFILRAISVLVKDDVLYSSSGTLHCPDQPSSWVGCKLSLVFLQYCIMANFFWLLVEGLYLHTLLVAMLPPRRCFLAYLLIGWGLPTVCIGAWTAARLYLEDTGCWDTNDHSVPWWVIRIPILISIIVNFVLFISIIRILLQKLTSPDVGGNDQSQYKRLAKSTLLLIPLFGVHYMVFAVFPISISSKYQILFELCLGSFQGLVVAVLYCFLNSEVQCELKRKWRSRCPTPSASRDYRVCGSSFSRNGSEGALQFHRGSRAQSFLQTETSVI
Put plainly: Agonist activity at human VPAC2 expressed in CHO Flp-in cells assessed as accumulation of cAMP after 30 mins by TR-FRET assay. It is filed as functional, cell-based. In general terms: Time-resolved FRET reads energy transfer from a long-lived donor to a nearby acceptor.

The test system of data set [5] is Pancreatic islet. Put plainly: Induction of 8 mM glucose-induced insulin secretion in Han Wistar rat pancreatic islets at 10 to 100 nM after 2 hrs by HTRF assay. It is filed as functional. A digest of the protocol: (§1)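 Isolated rat pancreatic islets were incubated with peptide in 8 mM glucose, and insulin secretion was measured. Data are mean ±SE (n > 3), and significance was tested against vehicle-treated samples.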

Data set [6] concerns Pancreatic islet. Put plainly: Induction of 8 mM glucose-induced insulin secretion in Han Wistar rat pancreatic islets at 100 nM after 2 hrs by HTRF assay. The class given is functional. A digest of the protocol: as §1
Data set [7] concerns Pancreatic islet. The data set is described as follows: Induction of 8 mM glucose-induced insulin secretion in Han Wistar rat pancreatic islets after 2 hrs by HTRF assay. The class given is functional. A digest of the protocol: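 Isolated rat pancreatic islets were incubated with 8 mM glucose plus peptide over a range of concentrations, and secreted insulin was measured. Data are mean (±SE), n > 3, and were compared with vehicle-treated samples (p < 0.05, 0.01, 0.001).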

The test system of data set [8] is Pancreatic islet. Put plainly: Induction of 8 mM glucose-induced insulin secretion in Han Wistar rat pancreatic islets at 1 to 100 nM after 2 hrs by HTRF assay. It is filed as functional. Put shortly:
as §1

Calls of active or inactive are those of the source. The rule behind the calls is not given here. Bridge positions count the residues as written; N and C are the ends. Peptide text beside a SMILES is read from it.

As to `CC[C@H](C)[C@H](NC(=O)[C@H](CO)NC(=O)[C@H](CC(N)=O)NC(=O)[C@H](CC(C)C)NC(=O)[C@H](Cc1ccc(O)cc1)NC(=O)[C@H](CCCCN)NC(=O)[C@H](CCCCN)NC(=O)[C@@H](NC(=O)[C@H](C)NC(=O)[C@H](CCSC)NC(=O)[C@H](CCC(N)=O)NC(=O)[C@H](CCCCN)NC(=O)[C@H](CCCN=C(N)N)NC(=O)[C@H](CC(C)C)NC(=O)[C@H](CCCN=C(N)N)NC(=O)[C@@H](NC(=O)[C@H](Cc1ccc(O)cc1)NC(=O)[C@H](CC(N)=O)NC(=O)[C@H](CC(=O)O)NC(=O)[C@@H](NC(=O)[C@H](Cc1ccccc1)NC(=O)[C@@H](NC(=O)[C@H](C)NC(=O)[C@H](CC(=O)O)NC(=O)[C@H](CO)NC(=O)[C@@H](N)Cc1c[nH]cn1)C(C)C)[C@@H](C)O)[C@@H](C)O)C(C)C)C(=O)N[C@@H](CC(C)C)C(=O)N[C@@H](CC(N)=O)C(N)=O`, the remaining at 0.25 h in data set [1] was found to be 0.5%. In addition, the Papp A→B (usually how fast a substance crosses the layer from the apical side) at 10 µM in data set [2] is less than 0.1 ×10⁻⁶ cm/s. Moreover, the half-life – broadly, how long it takes for the measured level to halve – in data set [3] was less than 1 min.

As to `CC[C@H](C)[C@H](NC(=O)[C@H](CO)NC(=O)[C@H](CC(N)=O)NC(=O)[C@H](CC(C)C)NC(=O)[C@H](Cc1ccc(O)cc1)NC(=O)[C@H](CCCCN)NC(=O)[C@H](CCCCN)NC(=O)[C@@H](NC(=O)[C@H](C)NC(=O)[C@]1(C)CCCC/C=C\CCCC[C@](C)(NC(=O)[C@H](CCCNC(=N)N)NC(=O)[C@@H](NC(=O)[C@H](Cc2ccc(O)cc2)NC(=O)[C@H](CC(N)=O)NC(=O)[C@H](CC(=O)O)NC(=O)[C@@H](NC(=O)[C@H](Cc2ccccc2)NC(=O)[C@@H](NC(=O)[C@H](C)NC(=O)[C@H](CC(=O)O)NC(=O)[C@H](CO)NC(=O)[C@@H](N)Cc2cnc[nH]2)C(C)C)[C@@H](C)O)[C@@H](C)O)C(=O)N[C@@H](CCCNC(=N)N)C(=O)N[C@@H](CCCCN)C(=O)N[C@@H](CCC(N)=O)C(=O)N1)C(C)C)C(=O)N[C@@H](CC(C)C)C(=O)N[C@@H](CC(N)=O)C(=O)NCC(=O)N[C@@H](CCCCN)C(=O)O`, in data set [4], the EC50 (as a rule, the concentration giving half of the maximal effect) was determined as 0.049 nM. Further, in data set [5], the outcome was Active. For the same compound, in data set [1], the remaining at 0.25 h worked out at 1.5%. Moreover, the Papp A→B at 10 µM in data set [2] was less than 0.1 ×10⁻⁶ cm/s.

With `C=CCCC[C@](C)(NC(=O)[C@H](CCC(N)=O)NC(=O)[C@H](CCCCN)NC(=O)[C@H](CCCNC(=N)N)NC(=O)[C@](C)(CCCC=C)NC(=O)[C@H](CCCNC(=N)N)NC(=O)[C@@H](NC(=O)[C@H](Cc1ccc(O)cc1)NC(=O)[C@H](CC(N)=O)NC(=O)[C@H](CC(=O)O)NC(=O)[C@@H](NC(=O)[C@H](Cc1ccccc1)NC(=O)[C@@H](NC(=O)[C@H](C)NC(=O)[C@H](CC(=O)O)NC(=O)[C@H](CO)NC(=O)[C@@H](N)Cc1cnc[nH]1)C(C)C)[C@@H](C)O)[C@@H](C)O)C(=O)N[C@@H](C)C(=O)N[C@H](C(=O)N[C@@H](CCCCN)C(=O)N[C@@H](CCCCN)C(=O)N[C@@H](Cc1ccc(O)cc1)C(=O)N[C@@H](CC(C)C)C(=O)N[C@@H](CC(N)=O)C(=O)N[C@@H](CO)C(=O)N[C@H](C(=O)N[C@@H](CC(C)C)C(=O)N[C@@H](CC(N)=O)C(=O)NCC(=O)N[C@@H](CCCCN)C(=O)O)[C@@H](C)CC)C(C)C`, the outcome in data set [6] was Active.

With `CC[C@H](C)[C@H](NC(=O)[C@H](CO)NC(=O)[C@H](CC(N)=O)NC(=O)[C@H](CC(C)C)NC(=O)[C@H](Cc1ccc(O)cc1)NC(=O)[C@H](CCCCN)NC(=O)[C@H](CCCCN)NC(=O)[C@@H](NC(=O)[C@H](C)NC(=O)[C@H](CCSC)NC(=O)[C@H](CCC(N)=O)NC(=O)[C@H](CCCCN)NC(=O)[C@H](CCCNC(=N)N)NC(=O)[C@H](CC(C)C)NC(=O)[C@H](CCCNC(=N)N)NC(=O)[C@@H](NC(=O)[C@H](Cc1ccc(O)cc1)NC(=O)[C@H](CC(N)=O)NC(=O)[C@H](CC(=O)O)NC(=O)[C@@H](NC(=O)[C@H](Cc1ccccc1)NC(=O)[C@@H](NC(=O)[C@H](C)NC(=O)[C@H](CC(=O)O)NC(=O)[C@H](CO)NC(=O)[C@@H](N)Cc1cnc[nH]1)C(C)C)[C@@H](C)O)[C@@H](C)O)C(C)C)C(=O)N[C@@H](CC(C)C)C(=O)N[C@@H](CC(N)=O)C(=O)O`, the Activity entry in data set [7] is “Dose-dependent effect”.

As for `CC[C@H](C)[C@H](NC(=O)[C@H](Cc1ccccc1)NC(=O)[C@H](CCC(=O)O)NC(=O)[C@H](CCCCN)NC(=O)[C@H](C)NC(=O)[C@H](C)NC(=O)[C@H](CCC(N)=O)NC(=O)CNC(=O)[C@H](CCC(=O)O)NC(=O)[C@H](CC(C)C)NC(=O)[C@H](Cc1ccc(O)cc1)NC(=O)[C@H](CO)NC(=O)[C@H](CO)NC(=O)[C@@H](NC(=O)[C@H](CC(=O)O)NC(=O)[C@H](CO)NC(=O)[C@@H](NC(=O)[C@H](Cc1ccccc1)NC(=O)[C@@H](NC(=O)CNC(=O)[C@H](CCC(=O)O)NC(=O)[C@H](C)NC(=O)[C@@H](N)Cc1c[nH]cn1)[C@@H](C)O)[C@@H](C)O)C(C)C)C(=O)N[C@@H](C)C(=O)N[C@@H](Cc1c[nH]c2ccccc12)C(=O)N[C@@H](CC(C)C)C(=O)N[C@H](C(=O)N[C@@H](CCCCN)C(=O)NCC(=O)N[C@@H](CCCN=C(N)N)C(=O)NCC(=O)O)C(C)C`, the Activity entry in data set [7] was “Dose-dependent effect”.

On to `CC[C@H](C)[C@H](NC(=O)[C@H](CO)NC(=O)[C@H](CC(N)=O)NC(=O)[C@H](CC(C)C)NC(=O)[C@H](Cc1ccc(O)cc1)NC(=O)[C@@H]1CCCCNC(=O)CC[C@H](NC(=O)[C@H](CCC(N)=O)NC(=O)[C@H](CCCCN)NC(=O)[C@H](CCCNC(=N)N)NC(=O)[C@H](CC(C)C)NC(=O)[C@H](CCCNC(=N)N)NC(=O)[C@@H](NC(=O)[C@H](Cc2ccc(O)cc2)NC(=O)[C@H](CC(N)=O)NC(=O)[C@H](CC(=O)O)NC(=O)[C@@H](NC(=O)[C@H](Cc2ccccc2)NC(=O)[C@@H](NC(=O)[C@H](C)NC(=O)[C@H](CC(=O)O)NC(=O)[C@H](CO)NC(=O)[C@@H](N)Cc2cnc[nH]2)C(C)C)[C@@H](C)O)[C@@H](C)O)C(=O)N[C@@H](C)C(=O)N[C@@H](C(C)C)C(=O)N[C@@H](CCCCN)C(=O)N1)C(=O)N[C@@H](CC(C)C)C(=O)N[C@@H](CC(N)=O)C(=O)NCC(=O)N[C@@H](CCCCN)C(=O)O` (H-HSDAVFTDNYTRLRKQEAVKKYLNSILNGK-OH; lactam 17-21), for which the EC50 in data set [4] was 0.1 nM. In data set [5], the outcome was Active. Further, the remaining at 0.25 h in data set [1] was determined as 0.4%. The Papp A→B at 10 µM in data set [2] is less than 0.1 ×10⁻⁶ cm/s.

Take H-HSDAVFTDNYTRLRKQEAVKKYLNSILNGK-OH: in data set [4], the EC50 was 0.38 nM. Moreover, in data set [6], the result was Active. Further, the remaining at 0.25 h in data set [1] came to 0.9%. Moreover, the Papp A→B at 10 µM in data set [2] was less than 0.1 ×10⁻⁶ cm/s.

For “H-HSDAVFTDNYTRLRKQIAVKKYLNSILNGK-OH [listing 1 of 2 here]”, the EC50 in data set [4] came out at 0.14 nM. In addition, the remaining at 0.25 h in data set [1] was 0.3%. In addition, in data set [2], the Papp A→B at 10 µM is less than 0.1 ×10⁻⁶ cm/s.

“H-HSDAVFTDNYTRLRKQIAVKKYLNSILNGK-OH [listing 2 of 2 here]”: in data set [8], the outcome was Active.

For the origin of these results see ChEMBL document CHEMBL3102798, “Stapled Vasoactive Intestinal Peptide (VIP) Derivatives Improve VPAC2 Agonism and Glucose-Dependent Insulin Secretion” (ACS Med Chem Lett, 2013).
